Peptide text beside a SMILES is read from it. * marks the point of attachment. Cbz = O=C(OCc1ccccc1)*

The species entered for the first test is Homo sapiens. In words: Inhibitory concentration against IL1-beta production in human monocytes. The format is functional.
Molecule `O=C[C@H](CC(=O)O)NC(=O)[C@@H]1CCCN2C(=O)CC[C@H](NC(=O)c3ccccc3)C(=O)N12` gave an IC50 of 1000 nM.

For a further test, the target named is T1, Caspase-1 (Homo sapiens) (UniProt P29466).
T1 sequence (whole entry): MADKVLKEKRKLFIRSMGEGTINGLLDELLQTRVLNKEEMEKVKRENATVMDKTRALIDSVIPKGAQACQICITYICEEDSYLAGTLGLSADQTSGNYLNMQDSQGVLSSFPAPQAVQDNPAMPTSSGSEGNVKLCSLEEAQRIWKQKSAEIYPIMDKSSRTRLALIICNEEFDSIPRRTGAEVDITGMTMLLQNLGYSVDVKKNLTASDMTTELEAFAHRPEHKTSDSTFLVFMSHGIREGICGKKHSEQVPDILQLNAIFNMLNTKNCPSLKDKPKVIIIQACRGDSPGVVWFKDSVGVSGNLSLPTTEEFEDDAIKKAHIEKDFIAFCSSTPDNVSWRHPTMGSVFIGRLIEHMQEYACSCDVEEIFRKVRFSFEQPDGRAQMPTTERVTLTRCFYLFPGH
In words: Second order rate constants were tested for inhibition of IL-1 beta converting enzyme (ICE). The gist of the method:
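Fluorogenic progress-curve assay: ICE in 10 mM HEPES pH 7.5, 25% glycerol, 1 mM DTT, with 10 µM Suc-Tyr-Val-Ala-Asp-AMC; read at 37 °C over 30 min. Inactivation rates are taken from nonlinear progress curves by the Tian–Tsou method, giving second-order rate constants. Determinations are in triplicate, standard error <10%.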
For the molecule `O=C(O)CSc1ccc(C(=O)N[C@H]2CCC(=O)N3CCC[C@@H](C(=O)N[C@@H](CC(=O)O)C(=O)COc4cc(C(F)(F)F)nn4-c4ccc(Cl)cc4)N3C2=O)cc1`, the K obs / 1 amounted to 1.22e+06 M⁻¹ s⁻¹. Turning to `CC(C)[C@H](NC(=O)c1ccc(CN2CCN(C)CC2)cc1)C(=O)N[C@@H](C)C(=O)N[C@@H](CC(=O)O)C(=O)COc1cc(C(F)(F)F)nn1-c1ccc(Cl)cc1`, the K obs / 1 worked out at 200000 M⁻¹ s⁻¹. Still for that read-out and setting: the result for `C[C@@H](C(=O)N[C@@H](CC(=O)O)C(=O)COc1cc(C(F)(F)F)nn1-c1ccccc1)N1CC[C@H](NC(=O)OCc2ccccc2)C1=O` reads 31800 M⁻¹ s⁻¹; that for `O=C(O)C[C@H](NC(=O)[C@@H]1CCCN2C(=O)CC[C@H](NC(=O)OCc3ccccc3)C(=O)N12)C(=O)COc1cc(C(F)(F)F)nn1-c1ccc(Cl)cc1`, 437000 M⁻¹ s⁻¹; that for `Cc1nccn1Cc1ccc(C(=O)N[C@H]2CCC(=O)N3CCC[C@@H](C(=O)N[C@@H](CC(=O)O)C(=O)COC(=O)c4c(Cl)cccc4Cl)N3C2=O)cc1`, 340000 M⁻¹ s⁻¹. The same measure, in the same setting: the result for `CN1CCN(Cc2ccc(C(=O)N[C@H]3CCC(=O)N4CCC[C@@H](C(=O)N[C@@H](CC(=O)O)C(=O)COC(=O)c5c(Cl)cccc5Cl)N4C3=O)cc2)CC1` reads 210000 M⁻¹ s⁻¹. Still for that read-out and setting: then `O=C(O)C[C@H](NC(=O)[C@@H]1CS[C@H]2CC[C@H](NC(=O)OCc3ccccc3)C(=O)N21)C(=O)COc1cc(C(F)(F)F)nn1-c1ccccc1`, with 42000 M⁻¹ s⁻¹; and `CC(C)[C@H](NC(=O)OCc1ccccc1)C(=O)N[C@@H](C)C(=O)N[C@@H](CC(=O)O)C(=O)COc1cc(C(F)(F)F)nn1-c1ccc(Cl)cc1`, with 340000 M⁻¹ s⁻¹.

In turn, `CC(C)[C@H](NC(=O)c1ccc(CN2CCOCC2)cc1)C(=O)N[C@@H](C)C(=O)N[C@@H](CC(=O)O)C(=O)COc1cc(C(F)(F)F)nn1-c1ccccc1` displayed a K obs / 1 of 186000 M⁻¹ s⁻¹. On to `CC(C)[C@H](NC(=O)OCc1ccccc1)C(=O)N[C@@H](C)C(=O)N[C@@H](CC(=O)O)C(=O)COC(=O)c1c(Cl)cccc1Cl`, for which the K obs / 1 came out at 432000 M⁻¹ s⁻¹.

For `O=C(O)C[C@H](NC(=O)[C@@H]1CCCN2C(=O)CC[C@H](NC(=O)OCc3ccccc3)C(=O)N12)C(=O)COC(=O)c1c(Cl)cccc1Cl`, the K obs / 1 came to 572000 M⁻¹ s⁻¹. On the same count and under the same terms, then `CN(C)Cc1ccc(C(=O)N[C@H]2CCC(=O)N3CCC[C@@H](C(=O)N[C@@H](CC(=O)O)C(=O)COc4cc(C(F)(F)F)nn4-c4ccc(Cl)cc4)N3C2=O)cc1`, with 162000 M⁻¹ s⁻¹; and `O=C(O)C[C@H](NC(=O)[C@@H]1CCCN2C(=O)CC[C@H](NC(=O)c3ccc(CN4CCOCC4)cc3)C(=O)N12)C(=O)COC(=O)c1c(Cl)cccc1Cl`, with 425000 M⁻¹ s⁻¹; and `O=C(O)CCCc1ccc(C(=O)N[C@H]2CCC(=O)N3CCC[C@@H](C(=O)N[C@@H](CC(=O)O)C(=O)COc4cc(C(F)(F)F)nn4-c4ccc(Cl)cc4)N3C2=O)cc1`, with 800000 M⁻¹ s⁻¹. The same measure, in the same setting: then `CSc1ccc(C(=O)Nc2cnc(-c3ccc(F)cc3)n(CC(=O)N[C@@H](CC(=O)O)C(=O)COc3cc(C(F)(F)F)nn3-c3ccc(Cl)cc3)c2=O)cc1`, with 110000 M⁻¹ s⁻¹; and `O=C(O)C[C@H](NC(=O)[C@@H]1CCCN2C(=O)CC[C@H](NC(=O)OCc3ccccc3)C(=O)N12)C(=O)COc1cc(C(F)(F)F)nn1-c1ccccc1`, with 413000 M⁻¹ s⁻¹; and `O=C(O)C[C@H](NC(=O)Cn1c(-c2ccc(F)cc2)ncc(NC(=O)OCc2ccccc2)c1=O)C(=O)COC(=O)c1c(Cl)cccc1Cl`, with 268000 M⁻¹ s⁻¹. In the case of `O=C(O)C[C@H](NC(=O)CN1C(=O)[C@@H](NC(=O)OCc2ccccc2)COc2ccccc21)C(=O)COc1cc(C(F)(F)F)nn1-c1ccc(Cl)cc1`, the K obs / 1 is 114000 M⁻¹ s⁻¹. On the same count and under the same terms, then `CSc1ccc(C(=O)N[C@H](C(=O)N[C@@H](C)C(=O)N[C@@H](CC(=O)O)C(=O)COc2cc(C(F)(F)F)nn2-c2ccccc2)C(C)C)cc1`, with 800000 M⁻¹ s⁻¹. On the same count and under the same terms, then `O=C(O)C[C@H](NC(=O)CN1C(=O)[C@@H](NC(=O)OCc2ccccc2)COc2ccccc21)C(=O)COC(=O)c1c(Cl)cccc1Cl`, with 44000 M⁻¹ s⁻¹; and `O=C(O)C[C@H](NC(=O)Cn1c(-c2ccc(F)cc2)ncc(NC(=O)OCc2ccccc2)c1=O)C(=O)COc1cc(C(F)(F)F)nn1-c1ccc(Cl)cc1`, with 310000 M⁻¹ s⁻¹.

The target of a further test is T2, Caspase-1 (Homo sapiens, UniProt P29466).
T2 sequence (P29466 whole entry): T1 sequence (whole entry)
In words: Reversible Inhibition constants against IL-1 beta converting enzyme (ICE). The gist of the method:
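Fluorescence progress curves are recorded at 37 °C over 30 min. Ki for reversible inhibitors is derived by a method from a cited reference. Determinations are in triplicate, standard error <10%.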
As for `CC(C)[C@H](NC(=O)OCc1ccccc1)C(=O)N[C@@H](C)C(=O)N[C@@H](CC(=O)O)C(=O)O` (Cbz-Val-Ala-Asp-OH), the Ki was found to be 15 nM. Same read-out and setting: then `O=C[C@H](CC(=O)O)NC(=O)[C@@H]1CCCN2C(=O)CC[C@H](NC(=O)c3ccc(OCC(=O)O)cc3)C(=O)N12`, with 1 nM; and `O=C[C@H](CC(=O)O)NC(=O)[C@@H]1CCCN2C(=O)CC[C@H](NC(=O)OCc3ccccc3)C(=O)N12`, with 25 nM; and `O=C[C@H](CC(=O)O)NC(=O)[C@@H]1CCCN2C(=O)CC[C@H](NC(=O)c3ccccc3)C(=O)N12`, with 5 nM.

The IC50 is the concentration needed to halve the response being measured. A higher IC50 goes with weaker potency in that assay. The Ki is the dissociation constant of the complex between target and ligand, obtained from inhibition or displacement. A lower Ki goes with higher affinity.

Source of the values: ChEMBL document CHEMBL1130067, “Pyridazinodiazepines as a high-affinity, P2-P3 peptidomimetic class of interleukin-1 beta-converting enzyme inhibitor” (J Med Chem, 1997).
